Series [1] is described as follows: Stability of ATP binding of DnaA at 4°, 30° or 42°C, filter retention assay. Also on record: species or system E. coli. The method, boiled down: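 Purified DnaA (1.9 μM) was loaded with 1 μM [α-32P]ATP in PP-60 buffer for 15 min at 4°C, then held at 4°, 30° or 42°C. Aliquots were withdrawn at timed intervals. Bound nucleotide was measured by retention on nitrocellulose filters and scintillation counting.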

The nature of series [2]: ThermoFluor assay, melting point of DnaA proteins. The class given is physicochemical, E. coli. For orientation: Differential scanning fluorimetry follows unfolding on heating by fluorescence.
Series [3] in a line: ThermoFluor assay with SUVs composed of DOPG. The class given is physicochemical, E. coli. As to conditions: ATP-bound form. In a few lines:
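DnaA (10 μM) was pre-incubated with 5 mM ATP on ice for 15 min, then mixed with DOPG small unilamellar vesicles at the stated concentrations. SYPRO Orange (50× dilution) was added to 50 μl final volume. Fluorescence was recorded from 25° to 95°C at 1 min/°. Tm and −dF/dT came from a variable-slope sigmoidal fit.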

The test system of series [4] is E. coli EH3287 (∆dnaA/pgsA^+). Nature of the series: Subcellular fractionation and immunoblotting of DnaA. As to conditions: 0.2% arabinose for 90 min. The class given is cell-based. In a few lines: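 ΔdnaA/pgsA+ cells carrying arabinose-inducible dnaA alleles were grown to OD600 ~0.1, then induced with 0.2% arabinose for 90 min. Lysis used lysozyme (300 μg/ml) plus three freeze-thaw cycles. Cytosol and membranes were separated at 44,000 rpm for 30 min. Membranes were solubilized in octyl-thio-glucoside or CHAPS, recentrifuged and dialysed overnight. Protein levels are relative to wild type, averaged over three biological replicates.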

The conditions of series [5]: 37°C, at least 60 min, not challenged with acidic phospholipids; cited from earlier work.
Another series has as its system E. coli EH3827. Kind of series: In vivo replication assay, poriC transformation of ∆dnaA cells. As to conditions: 0.1 or 0.2% arabinose, versus DnaA WT. The class given is cell-based.
The test system of series [6] is E. coli CM742 (dnaA46ts) carrying pRD (seqA). Nature of the series: Growth of dnaA46ts cells with SeqA-expressing plasmid pRD. It is filed as cell-based. As to conditions: 30°C, IPTG 50 μM (SeqA expressed), no arabinose, 0.2% arabinose or 0.2% glucose. The method, boiled down:
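Cells carrying the IPTG-inducible seqA plasmid were made competent on LB-agar with tetracycline and 50 μM IPTG. They were transformed with pBAD-based dnaA plasmids and selected at 30°C on tetracycline (12.5 μg/ml) plus ampicillin (100 μg/ml). Single colonies were grown in LB to OD600 ~0.1. Equal OD units were replica-plated with no sugar, 0.2% arabinose or 0.2% glucose.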

In another series the test system is E. coli CM742 (dnaA46ts). Nature of the series: Flow cytometry, total DNA content per cell. The class given is cell-based. Particulars: 30°C, 0.2% arabinose, rifampicin and cephalexin 2.5 hours. In a few lines: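 Host is dnaA46ts E. coli transformed with pBAD-derived plasmids carrying wild-type or mutant dnaA under an arabinose promoter. Overnight LB cultures with antibiotics were diluted to OD600 ~0.005 and grown 45 min. Each culture was split: one half got 0.2% arabinose, the other 0.2% glucose. At 30°C to OD600 0.15, then rifampicin (150 μg/ml) plus cephalexin (10 μg/ml) for 2.5 h; DNA content measured by flow cytometry.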

The mark [7] stands for this setting: ATP-bound form, protein 10 μM, ATP 5 mM, no SUVs (Fig. 7C).
The mark [8] stands for this setting: protein 5 μM with ATP 5 mM (Fig. 2).

B1: DnaA(WT): wild-type E. coli chromosomal replication initiator protein DnaA, purified 10× histidine-tagged (protein)
chain: MSLSLWQQCLARLQDELPATEFSMWIRPLQAELSDNTLALYAPNRFVLDWVRDKYLNNINGLLTSFCGADAPQLRFEVGTKPVTQTPQAAVTSNVAAPAQVAQTQPQRAAPSTRSGWDNVPAPAEPTYRSNVNVKHTFDNFVEGKSNQLARAAARQVADNPGGAYNPLFLYGGTGLGKTHLLHAVGNGIMARKPNAKVVYMHSERFVQDMVKALQNNAIEEFKRYYRSVDALLIDDIQFFANKERSQEEFFHTFNALLEGNQQIILTSDRYPKEINGVEDRLKSRFGWGLTVAIEPPELETRVAILMKKADENDIRLPGEVAFFIAKRLRSNVRELEGALNRVIANANFTGRAITIDFVREALRDLLALQEKLVTIDNIQKTVAEYYKIKVADLLSKRRSRSVARPRQMAMALAKELTNHSLPEIGDAFGGRDHTTVLHACRKIEQLREESHDIKEDFSNLIRTLSS
modifications: left off: His10, N-terminal, state not stated
For B1, in series [1] (4°, 30° and 42°C, up to 60 min), the “retention of bound ATP” value is “retained ATP at different temperatures comparably”. Further, the results for the melting point result in series [2] (setting [7]) and in series [2] (setting [8]) were “approximately 57 °C” and 57 °C, respectively. Further, the “melting point (peak)” value in series [3] (100 μM DOPG SUVs (Fig. 7E)) was determined as 44 °C. In addition, the “DnaA in OTG-solubilized membrane fraction (immunoblotting)” value in series [4] is “retained in the OTG-solubilized membrane fractions”. For the same molecule, the “ATP-DnaA complex remaining intact” value in series [5] is recorded as above 90%.

B2: DnaA(D118A) (protein, UniProt P03004 1-467, looked up, variant D118A)
Chromosomal replication …: MSLSLWQQCLARLQDELPATEFSMWIRPLQAELSDNTLALYAPNRFVLDWVRDKYLNNINGLLTSFCGADAPQLRFEVGTKPVTQTPQAAVTSNVAAPAQVAQTQPQRAAPSTRSGWANVPAPAEPTYRSNVNVKHTFDNFVEGKSNQLARAAARQVADNPGGAYNPLFLYGGTGLGKTHLLHAVGNGIMARKPNAKVVYMHSERFVQDMVKALQNNAIEEFKRYYRSVDALLIDDIQFFANKERSQEEFFHTFNALLEGNQQIILTSDRYPKEINGVEDRLKSRFGWGLTVAIEPPELETRVAILMKKADENDIRLPGEVAFFIAKRLRSNVRELEGALNRVIANANFTGRAITIDFVREALRDLLALQEKLVTIDNIQKTVAEYYKIKVADLLSKRRSRSVARPRQMAMALAKELTNHSLPEIGDAFGGRDHTTVLHACRKIEQLREESHDIKEDFSNLIRTLSS
In the case of B2, the “retention of bound ATP” value in series [1] (4°, 30° and 42°C, up to 60 min) was “retained ATP at different temperatures comparably”. In addition, the melting point entry in series [2] (setting [8]) was “no shift”.

B3: mutant DnaA protein where Asp^118 is substituted with Gly: DnaA mutant, Asp^118 substituted with Gly (protein, UniProt P03004 1-467, looked up, variant D118G)
Chromosomal replication …: MSLSLWQQCLARLQDELPATEFSMWIRPLQAELSDNTLALYAPNRFVLDWVRDKYLNNINGLLTSFCGADAPQLRFEVGTKPVTQTPQAAVTSNVAAPAQVAQTQPQRAAPSTRSGWGNVPAPAEPTYRSNVNVKHTFDNFVEGKSNQLARAAARQVADNPGGAYNPLFLYGGTGLGKTHLLHAVGNGIMARKPNAKVVYMHSERFVQDMVKALQNNAIEEFKRYYRSVDALLIDDIQFFANKERSQEEFFHTFNALLEGNQQIILTSDRYPKEINGVEDRLKSRFGWGLTVAIEPPELETRVAILMKKADENDIRLPGEVAFFIAKRLRSNVRELEGALNRVIANANFTGRAITIDFVREALRDLLALQEKLVTIDNIQKTVAEYYKIKVADLLSKRRSRSVARPRQMAMALAKELTNHSLPEIGDAFGGRDHTTVLHACRKIEQLREESHDIKEDFSNLIRTLSS
Molecule B3 showed a melting point in series [2] (setting [8]) of 55 °C.

B4: DnaA(A184V): control DnaA mutant defective in ATP binding, changed residue within nucleotide-binding pocket of domain III (protein, UniProt P03004 1-467, looked up, variant A184V)
Chromosomal replication …: MSLSLWQQCLARLQDELPATEFSMWIRPLQAELSDNTLALYAPNRFVLDWVRDKYLNNINGLLTSFCGADAPQLRFEVGTKPVTQTPQAAVTSNVAAPAQVAQTQPQRAAPSTRSGWDNVPAPAEPTYRSNVNVKHTFDNFVEGKSNQLARAAARQVADNPGGAYNPLFLYGGTGLGKTHLLHVVGNGIMARKPNAKVVYMHSERFVQDMVKALQNNAIEEFKRYYRSVDALLIDDIQFFANKERSQEEFFHTFNALLEGNQQIILTSDRYPKEINGVEDRLKSRFGWGLTVAIEPPELETRVAILMKKADENDIRLPGEVAFFIAKRLRSNVRELEGALNRVIANANFTGRAITIDFVREALRDLLALQEKLVTIDNIQKTVAEYYKIKVADLLSKRRSRSVARPRQMAMALAKELTNHSLPEIGDAFGGRDHTTVLHACRKIEQLREESHDIKEDFSNLIRTLSS
In the case of B4, the “retention of bound ATP” value in series [1] (4° and 30°C, with reduced affinity) was “maintained its ATP form”. In series [2] (setting [8]), the melting point amounted to 49 °C. Besides, the “reduction in the number of transformants” value in the series on E. coli EH3827 is reported as “at least 50 fold”. In series [6], the “growth on LB-agar plates” value was “showed growth at 30 °C”. The “overreplication / DNA content per cell upon induction of DnaA” value in the series with E. coli CM742 (dnaA46ts) is listed as “more extensive”.

B5: DnaA(L366K): DnaA with substitution L366K in the AAA+ membrane-binding region (protein, UniProt P03004 1-467, looked up, variant L366K)
Chromosomal replication …: MSLSLWQQCLARLQDELPATEFSMWIRPLQAELSDNTLALYAPNRFVLDWVRDKYLNNINGLLTSFCGADAPQLRFEVGTKPVTQTPQAAVTSNVAAPAQVAQTQPQRAAPSTRSGWDNVPAPAEPTYRSNVNVKHTFDNFVEGKSNQLARAAARQVADNPGGAYNPLFLYGGTGLGKTHLLHAVGNGIMARKPNAKVVYMHSERFVQDMVKALQNNAIEEFKRYYRSVDALLIDDIQFFANKERSQEEFFHTFNALLEGNQQIILTSDRYPKEINGVEDRLKSRFGWGLTVAIEPPELETRVAILMKKADENDIRLPGEVAFFIAKRLRSNVRELEGALNRVIANANFTGRAITIDFVREALRDKLALQEKLVTIDNIQKTVAEYYKIKVADLLSKRRSRSVARPRQMAMALAKELTNHSLPEIGDAFGGRDHTTVLHACRKIEQLREESHDIKEDFSNLIRTLSS
As to B5, in series [2] (setting [7]), the melting point was 54 °C. The “melting point (peak)” value in series [3] (25 μM DOPG SUVs (Fig. 7D)) is 50 °C; in series [3] (100 μM DOPG SUVs (Fig. 7E)), “did not shift further”. In addition, the “DnaA in OTG-solubilized membrane fraction (immunoblotting)” value in series [4] is recorded as “retained in the OTG-solubilized membrane fractions”.

B6: Apo-DnaA: DnaA protein without bound nucleotide, ground or inactive state (protein, UniProt P03004 1-467, looked up)
Chromosomal replication …: MSLSLWQQCLARLQDELPATEFSMWIRPLQAELSDNTLALYAPNRFVLDWVRDKYLNNINGLLTSFCGADAPQLRFEVGTKPVTQTPQAAVTSNVAAPAQVAQTQPQRAAPSTRSGWDNVPAPAEPTYRSNVNVKHTFDNFVEGKSNQLARAAARQVADNPGGAYNPLFLYGGTGLGKTHLLHAVGNGIMARKPNAKVVYMHSERFVQDMVKALQNNAIEEFKRYYRSVDALLIDDIQFFANKERSQEEFFHTFNALLEGNQQIILTSDRYPKEINGVEDRLKSRFGWGLTVAIEPPELETRVAILMKKADENDIRLPGEVAFFIAKRLRSNVRELEGALNRVIANANFTGRAITIDFVREALRDLLALQEKLVTIDNIQKTVAEYYKIKVADLLSKRRSRSVARPRQMAMALAKELTNHSLPEIGDAFGGRDHTTVLHACRKIEQLREESHDIKEDFSNLIRTLSS
modifications: nucleotide-free
Regarding B6, in series [2] (Apo form, no ATP), the melting point came out at 44 °C.

Source of the values: publication PMC9534497 (Science Advances, 2022).
